Reference: ChEMBL document CHEMBL2034817, “Synthesis and evaluation of 4- and 5-pyridazin-3-one phenoxypropylamine analogues as histamine-3 receptor antagonists” (Bioorg Med Chem, 2012)
One block for each molecule: values may come before it. Calls of active or inactive are those of the source. The calls are words filed in the database; no cut-off is given here.

Key:
Histamine H3 receptor [1] = biological target: Histamine H3 receptor (Homo sapiens, UniProt Q9Y5N1); test: Displacement of [3H]-Nalpha-methylhistamine from human histamine H3 receptor expressed in CHO cells after 4 hrs by scintillation proximity assay; format: cell-based
In short: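 Membranes from CHO cells stably expressing human H3 receptor, in 50 mM Tris–HCl pH 7.4, 5 mM MgCl2, 0.1% BSA, 10 µg protein/well; ~1 nM final [3H]-N-alpha-methylhistamine; compounds 0.01 nM–30 µM; SPA beads; 4 h room temperature, dark; nonspecific binding with 10 µM clobenpropit; scintillation counting. Assay-to-assay variation typically within 2.5-fold.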

Histamine H3 receptor [2] = biological target: Histamine H3 receptor (Rattus norvegicus, UniProt Q9QYN8); test: Displacement of [3H]-Nalpha-methylhistamine from rat histamine H3 receptor expressed in CHO-A3 cells after 4 hrs by scintillation proximity assay; format: cell-based
In short: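 Rat H3 receptor in pIRES-neo3 stably transfected into CHO-A3 cells, clonally selected; washed membranes in Tris–HCl pH 7.4, 5 mM MgCl2, 0.1% BSA, 10 µg protein/well; ~1 nM final [3H]-N-alpha-methylhistamine, compounds 0.01 nM–30 µM, SPA beads, 4 h room temperature, dark; nonspecific with 10 µM clobenpropit; scintillation counting.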

[3] = Clearance in Sprague-Dawley rat at 1 mg/kg, iv; format: ADME, organism-based; set-up: dose 1 mg/kg, route intravenous; conditions: in vivo
In short: (§1)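 Adult male Sprague–Dawley rats (275–350 g). iv dosing via lateral tail vein (3% DMSO/30% Solutol/67% PBS or 100% saline); oral gavage after overnight fast (Tween 80/propylene carbonate/propylene glycol, saline, or 2% HCl–water). Seven serial tail-vein blood samples over 6 or 24 h; plasma protein-precipitated with acetonitrile, LC–MS/MS; noncompartmental parameters.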

[4] = AUC (0 to t) in Sprague-Dawley rat at 5 mg/kg, po; format: ADME, organism-based; set-up: dose 5 mg/kg, route oral; conditions: plasma; in short: as §1
[5] = Cmax in Sprague-Dawley rat at 5 mg/kg, po; format: ADME, organism-based; set-up: dose 5 mg/kg, route oral; conditions: in vivo; in short: as §1
[6] = Oral bioavailability in Sprague-Dawley rat at 5 mg/kg; format: ADME, organism-based; conditions: in vivo; in short: as §1
[7] = Ratio of drug level in brain to plasma in Sprague-Dawley rat at 5 mg/kg, po at 6 hrs; format: ADME, organism-based; set-up: dose 5 mg/kg, route oral; conditions: read-out: BPR
In short: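 Brain-to-plasma ratio from the 6 h time point after 5 mg/kg po dosing in Sprague–Dawley rats; plasma drug measured by LC–MS/MS after acetonitrile protein precipitation.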

[8] = biological target: Histamine H3 receptor (Rattus norvegicus) (UniProt Q9QYN8); test: Antagonist activity at histamine H3 receptor on rat cortex membrane by [35S]GTPgammaS binding assay; format: functional, tissue-based
[9] = biological target: Histamine H3 receptor (Rattus norvegicus) (UniProt Q9QYN8); test: Inverse agonist activity at histamine H3 receptor on rat cortex membrane by [35S]GTPgammaS binding assay; format: functional
[10] = biological target: Voltage-gated inwardly rectifying potassium channel KCNH2 (Homo sapiens, UniProt Q12809); test: Inhibition of human ERG by patch clamp assay
In short: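 hERG inhibition measured in a patch clamp assay.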

[11] = Plasma protein binding in mouse at 5 uM after 1 hr by LC-MS/MS analysis; format: ADME, cell-free; conditions: read-out: PPB (converted)
[12] = Plasma protein binding in rat at 5 uM after 1 hr by LC-MS/MS analysis; format: ADME, cell-free; conditions: read-out: PPB (converted)
[13] = Plasma protein binding in dog at 5 uM after 1 hr by LC-MS/MS analysis; format: ADME, cell-free, Canis lupus familiaris; conditions: read-out: PPB (converted)
[14] = Plasma protein binding in human at 5 uM after 1 hr by LC-MS/MS analysis; format: ADME, cell-free; conditions: read-out: PPB (converted)
[15] = Fraction unbound in rat brain homogenate; format: ADME, tissue-based
[16] = Solubility of the compound in water; format: physicochemical; conditions: buffer
Salmonella typhimurium = test: Genotoxicity against Salmonella typhimurium by AMES test; format: toxicity, organism-based; conditions: salmonella enterica subsp. enterica serovar typhimurium
Rattus norvegicus [17] = test: Antidipsogenic activity in ip dosed Harlan Long Evans rat assessed as inhibition of RAMH-induced water drinking; format: functional
In short: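 Water drinking for 30 min beginning 20 min after RAMH (10 mg/kg ip); test compound in saline given beforehand. Per-rat percent inhibition normalized to RAMH group mean drinking; group means compared by one-way ANOVA with Dunnett's test versus RAMH group.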

Rattus norvegicus [18] = test: Wake promoting activity in ip dosed rat assessed as increased wake activity after 4 hrs; format: functional, organism-based
Rattus norvegicus [19] = test: Wake promoting activity in rat assessed as cumulative wake time at 10 mg/kg, ip after 4 hrs (reference value: 76+/-6 mins); format: functional; conditions: route intraperitoneal
Rattus norvegicus [20] = test: Wake promoting activity in rat assessed as cumulative wake time at 30 mg/kg, ip after 4 hrs (reference value: 76+/-6 mins); format: functional; conditions: route intraperitoneal
Rattus norvegicus [21] = test: Toxicity in rat assessed as rat assessed as sleep rebound up to 30 mg/kg, ip up to 22 hrs; format: organism-based; set-up: dose 30 mg/kg, route intraperitoneal; conditions: in vivo
In short: (§2)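 Rats implanted for chronic EEG/EMG recording, dosed ip up to 30 mg/kg; EEG monitored for adverse activity, and sleep after the wake period scored for rebound up to 22 h post-dose.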

Rattus norvegicus [22] = test: Toxicity in rat assessed as rat assessed as adverse EEG activity up to 30 mg/kg, ip; format: organism-based; set-up: dose 30 mg/kg, route intraperitoneal; conditions: in vivo; in short: as §2
Caco-2 = test: Permeability across human Caco2 cells; format: ADME, cell-based
[23] = Half life in Sprague-Dawley rat at 1 mg/kg, iv; format: ADME, organism-based; set-up: dose 1 mg/kg, route intravenous; conditions: in vivo; in short: as §1
[24] = Volume of distribution in Sprague-Dawley rat at 1 mg/kg, iv; format: ADME, organism-based; set-up: dose 1 mg/kg, route intravenous; conditions: in vivo; in short: as §1
Histamine H1 receptor = Histamine H1 receptor (Homo sapiens, UniProt P35367); test: Binding affinity to human histamine H1 receptor
Histamine H2 receptor = Histamine H2 receptor (Homo sapiens, UniProt P25021); test: Binding affinity to human histamine H2 receptor
Histamine H4 receptor = Histamine H4 receptor (Homo sapiens, UniProt Q9H3N8); test: Binding affinity to human histamine H4 receptor
[25] = Half life in human liver microsomes; format: ADME, Microsome
[26] = Half life in mouse liver microsomes; format: ADME, Microsome
[27] = Half life in rat liver microsomes; format: ADME, Microsome
[28] = Half life in monkey liver microsomes; format: ADME, Macaca mulatta, Microsome; conditions: rhesus monkey
Cytochrome P450 1A2 = biological target: T1, Cytochrome P450 1A2 (Homo sapiens, UniProt P05177); test: Inhibition of CYP1A2; format: ADME
T1 sequence (P05177 whole entry): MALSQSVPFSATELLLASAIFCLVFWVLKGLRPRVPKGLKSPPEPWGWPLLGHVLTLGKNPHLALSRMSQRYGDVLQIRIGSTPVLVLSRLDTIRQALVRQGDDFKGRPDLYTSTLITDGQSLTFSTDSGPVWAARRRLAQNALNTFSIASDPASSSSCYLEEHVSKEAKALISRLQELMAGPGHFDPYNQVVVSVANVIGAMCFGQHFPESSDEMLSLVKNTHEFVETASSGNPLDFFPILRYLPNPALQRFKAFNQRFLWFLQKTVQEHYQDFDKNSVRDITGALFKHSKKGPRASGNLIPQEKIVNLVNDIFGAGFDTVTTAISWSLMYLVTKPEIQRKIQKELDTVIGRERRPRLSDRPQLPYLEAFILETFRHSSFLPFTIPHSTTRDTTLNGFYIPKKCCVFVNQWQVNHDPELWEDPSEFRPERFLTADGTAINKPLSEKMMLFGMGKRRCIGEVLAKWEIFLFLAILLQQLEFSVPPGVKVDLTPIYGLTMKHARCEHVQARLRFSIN

Cytochrome P450 2C9 = Cytochrome P450 2C9 (Homo sapiens, UniProt P11712); test: Inhibition of CYP2C9; format: ADME
Cytochrome P450 2C19 = Cytochrome P450 2C19 (Homo sapiens, UniProt P33261); test: Inhibition of CYP2C19; format: ADME
Cytochrome P450 2D6 = Cytochrome P450 2D6 (Homo sapiens, UniProt P10635); test: Inhibition of CYP2D6; format: ADME
Cytochrome P450 3A4 = Cytochrome P450 3A4 (Homo sapiens, UniProt P08684); test: Inhibition of CYP3A4; format: ADME
Sequence of Cytochrome P450 3A4 (P08684 whole entry): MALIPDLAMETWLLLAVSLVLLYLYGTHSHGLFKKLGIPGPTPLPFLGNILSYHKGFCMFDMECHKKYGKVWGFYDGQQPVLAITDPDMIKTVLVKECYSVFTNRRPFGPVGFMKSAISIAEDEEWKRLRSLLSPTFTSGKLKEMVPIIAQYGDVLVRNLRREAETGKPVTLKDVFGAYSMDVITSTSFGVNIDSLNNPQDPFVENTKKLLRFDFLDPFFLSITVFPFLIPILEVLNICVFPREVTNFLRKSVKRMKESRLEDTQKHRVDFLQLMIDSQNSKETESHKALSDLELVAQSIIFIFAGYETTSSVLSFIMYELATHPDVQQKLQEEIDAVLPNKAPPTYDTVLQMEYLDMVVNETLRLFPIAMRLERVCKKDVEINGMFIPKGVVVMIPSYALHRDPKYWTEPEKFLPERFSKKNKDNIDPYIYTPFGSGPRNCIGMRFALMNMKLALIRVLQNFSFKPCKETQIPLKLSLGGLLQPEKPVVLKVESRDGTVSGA

Sequence of Histamine H3 receptor (Rattus norvegicus, UniProt Q9QYN8) (Q9QYN8 whole entry): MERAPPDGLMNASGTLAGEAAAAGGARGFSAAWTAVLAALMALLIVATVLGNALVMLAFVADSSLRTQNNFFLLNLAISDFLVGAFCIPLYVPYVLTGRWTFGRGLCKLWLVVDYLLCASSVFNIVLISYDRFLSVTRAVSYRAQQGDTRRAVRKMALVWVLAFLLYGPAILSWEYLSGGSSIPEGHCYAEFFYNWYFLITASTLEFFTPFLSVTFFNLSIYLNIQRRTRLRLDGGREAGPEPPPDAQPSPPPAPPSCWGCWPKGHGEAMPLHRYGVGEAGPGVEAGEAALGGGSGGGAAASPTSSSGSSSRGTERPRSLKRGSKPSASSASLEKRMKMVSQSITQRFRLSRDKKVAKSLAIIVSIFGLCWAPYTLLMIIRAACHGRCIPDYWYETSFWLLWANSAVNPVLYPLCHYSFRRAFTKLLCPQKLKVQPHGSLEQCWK
Sequence of Histamine H3 receptor (Homo sapiens, UniProt Q9Y5N1) (Q9Y5N1 whole entry): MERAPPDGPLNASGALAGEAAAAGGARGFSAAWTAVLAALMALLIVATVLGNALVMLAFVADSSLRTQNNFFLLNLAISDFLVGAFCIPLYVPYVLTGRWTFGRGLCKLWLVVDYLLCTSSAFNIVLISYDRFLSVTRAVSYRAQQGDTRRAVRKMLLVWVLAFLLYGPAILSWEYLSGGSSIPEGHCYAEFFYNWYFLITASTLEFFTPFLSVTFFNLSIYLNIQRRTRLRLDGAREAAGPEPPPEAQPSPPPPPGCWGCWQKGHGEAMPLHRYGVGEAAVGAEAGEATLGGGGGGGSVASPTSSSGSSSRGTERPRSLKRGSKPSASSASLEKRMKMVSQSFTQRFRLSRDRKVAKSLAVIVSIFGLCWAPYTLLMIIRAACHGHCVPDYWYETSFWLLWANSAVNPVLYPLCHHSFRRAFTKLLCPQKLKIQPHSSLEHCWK
Sequence of Cytochrome P450 2D6 (P10635 whole entry): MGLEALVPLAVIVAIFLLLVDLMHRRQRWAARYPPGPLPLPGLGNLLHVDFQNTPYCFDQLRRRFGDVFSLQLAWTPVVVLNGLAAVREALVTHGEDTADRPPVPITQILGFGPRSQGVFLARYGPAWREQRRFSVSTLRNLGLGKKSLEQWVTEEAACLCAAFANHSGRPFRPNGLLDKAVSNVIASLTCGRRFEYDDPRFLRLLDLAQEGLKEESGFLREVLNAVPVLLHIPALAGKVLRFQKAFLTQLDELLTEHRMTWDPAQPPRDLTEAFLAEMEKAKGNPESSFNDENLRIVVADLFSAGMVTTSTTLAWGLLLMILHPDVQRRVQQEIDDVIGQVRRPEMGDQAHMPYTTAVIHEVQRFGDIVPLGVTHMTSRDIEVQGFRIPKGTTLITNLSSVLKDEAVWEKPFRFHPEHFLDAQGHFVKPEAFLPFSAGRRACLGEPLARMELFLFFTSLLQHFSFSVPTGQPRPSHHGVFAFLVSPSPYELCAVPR
Sequence of Histamine H2 receptor (P25021 whole entry): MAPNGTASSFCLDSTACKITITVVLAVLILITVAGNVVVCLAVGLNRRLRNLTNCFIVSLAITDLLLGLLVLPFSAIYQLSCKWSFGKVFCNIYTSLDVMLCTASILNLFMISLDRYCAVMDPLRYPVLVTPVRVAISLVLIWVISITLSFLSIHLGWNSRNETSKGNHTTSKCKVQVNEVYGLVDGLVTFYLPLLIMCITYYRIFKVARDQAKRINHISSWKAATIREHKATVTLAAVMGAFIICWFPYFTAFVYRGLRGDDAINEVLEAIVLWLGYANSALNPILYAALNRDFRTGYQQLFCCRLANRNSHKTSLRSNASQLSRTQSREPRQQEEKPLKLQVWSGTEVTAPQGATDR
Sequence of Histamine H1 receptor (P35367 whole entry): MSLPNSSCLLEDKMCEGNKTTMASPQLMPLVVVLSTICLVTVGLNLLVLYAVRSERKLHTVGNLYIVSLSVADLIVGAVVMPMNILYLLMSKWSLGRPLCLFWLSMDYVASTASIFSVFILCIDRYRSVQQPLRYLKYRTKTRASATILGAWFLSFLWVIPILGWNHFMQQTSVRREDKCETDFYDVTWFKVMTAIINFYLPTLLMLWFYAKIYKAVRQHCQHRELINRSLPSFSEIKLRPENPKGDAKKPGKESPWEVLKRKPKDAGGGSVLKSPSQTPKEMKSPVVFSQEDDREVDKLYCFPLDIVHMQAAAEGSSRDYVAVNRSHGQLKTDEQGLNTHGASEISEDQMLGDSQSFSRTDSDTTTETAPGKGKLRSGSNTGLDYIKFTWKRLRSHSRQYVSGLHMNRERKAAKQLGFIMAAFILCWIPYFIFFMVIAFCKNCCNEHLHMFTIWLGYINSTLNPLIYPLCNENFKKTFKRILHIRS
Sequence of Histamine H3 receptor (Rattus norvegicus) (Q9QYN8 whole entry): as the sequence (Q9QYN8 whole entry) above
Sequence of Cytochrome P450 2C19 (P33261 whole entry): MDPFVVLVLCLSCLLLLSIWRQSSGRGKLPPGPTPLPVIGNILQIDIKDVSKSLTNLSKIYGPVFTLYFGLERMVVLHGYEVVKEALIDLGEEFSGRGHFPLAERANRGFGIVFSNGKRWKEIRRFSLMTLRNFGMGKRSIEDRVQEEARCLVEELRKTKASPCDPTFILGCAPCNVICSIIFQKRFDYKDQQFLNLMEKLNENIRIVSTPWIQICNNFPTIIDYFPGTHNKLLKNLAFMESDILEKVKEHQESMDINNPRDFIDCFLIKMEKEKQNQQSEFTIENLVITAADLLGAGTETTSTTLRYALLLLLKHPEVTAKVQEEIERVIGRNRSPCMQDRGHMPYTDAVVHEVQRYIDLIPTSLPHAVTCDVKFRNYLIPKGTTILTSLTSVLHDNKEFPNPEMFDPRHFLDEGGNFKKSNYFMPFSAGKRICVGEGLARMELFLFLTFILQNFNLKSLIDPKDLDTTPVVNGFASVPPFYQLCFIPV
Sequence of Cytochrome P450 2C9 (P11712 whole entry): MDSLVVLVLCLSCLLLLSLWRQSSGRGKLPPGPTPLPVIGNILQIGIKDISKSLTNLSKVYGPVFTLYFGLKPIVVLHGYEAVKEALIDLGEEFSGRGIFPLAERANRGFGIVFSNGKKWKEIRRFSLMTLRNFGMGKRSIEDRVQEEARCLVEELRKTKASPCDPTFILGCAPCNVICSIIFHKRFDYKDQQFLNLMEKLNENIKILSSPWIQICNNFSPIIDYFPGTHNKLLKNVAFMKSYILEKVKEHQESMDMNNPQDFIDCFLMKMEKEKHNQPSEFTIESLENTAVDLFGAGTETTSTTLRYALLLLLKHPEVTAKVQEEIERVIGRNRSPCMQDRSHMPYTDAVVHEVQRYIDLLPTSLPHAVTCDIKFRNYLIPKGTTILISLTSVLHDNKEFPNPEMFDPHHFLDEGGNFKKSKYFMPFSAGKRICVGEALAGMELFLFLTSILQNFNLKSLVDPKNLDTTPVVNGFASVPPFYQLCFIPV
Sequence of Voltage-gated inwardly rectifying potassium channel KCNH2 (Q12809 whole entry): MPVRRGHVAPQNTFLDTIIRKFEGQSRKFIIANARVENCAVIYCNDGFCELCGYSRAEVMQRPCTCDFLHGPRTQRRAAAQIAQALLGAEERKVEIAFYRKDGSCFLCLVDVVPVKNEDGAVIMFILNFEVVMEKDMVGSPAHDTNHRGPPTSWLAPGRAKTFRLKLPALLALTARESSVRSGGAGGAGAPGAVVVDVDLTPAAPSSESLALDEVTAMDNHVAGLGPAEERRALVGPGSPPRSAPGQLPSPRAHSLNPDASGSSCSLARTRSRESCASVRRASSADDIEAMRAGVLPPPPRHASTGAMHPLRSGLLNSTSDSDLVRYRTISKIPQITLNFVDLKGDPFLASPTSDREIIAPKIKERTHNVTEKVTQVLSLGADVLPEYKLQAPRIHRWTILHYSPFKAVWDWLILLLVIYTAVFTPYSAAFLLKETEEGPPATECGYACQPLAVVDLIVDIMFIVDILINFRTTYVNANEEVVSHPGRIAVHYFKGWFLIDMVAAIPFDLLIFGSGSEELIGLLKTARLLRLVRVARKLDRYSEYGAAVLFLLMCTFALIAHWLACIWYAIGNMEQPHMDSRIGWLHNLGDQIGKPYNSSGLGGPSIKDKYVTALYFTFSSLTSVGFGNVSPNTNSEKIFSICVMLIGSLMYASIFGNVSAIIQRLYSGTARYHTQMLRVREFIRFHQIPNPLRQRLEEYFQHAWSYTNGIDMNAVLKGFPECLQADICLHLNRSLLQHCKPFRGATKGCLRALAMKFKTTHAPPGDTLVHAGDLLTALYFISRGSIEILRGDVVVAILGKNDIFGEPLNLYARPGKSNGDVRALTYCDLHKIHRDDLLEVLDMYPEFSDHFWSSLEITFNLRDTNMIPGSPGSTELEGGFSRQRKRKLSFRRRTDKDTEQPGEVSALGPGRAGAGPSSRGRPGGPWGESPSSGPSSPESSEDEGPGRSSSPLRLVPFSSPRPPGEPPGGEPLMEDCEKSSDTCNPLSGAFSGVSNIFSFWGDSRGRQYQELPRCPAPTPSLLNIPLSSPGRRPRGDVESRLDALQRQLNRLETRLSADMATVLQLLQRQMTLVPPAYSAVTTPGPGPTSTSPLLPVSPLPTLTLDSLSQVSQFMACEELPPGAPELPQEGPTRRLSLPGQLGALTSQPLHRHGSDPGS

Structure (SMILES): C[C@@H](COc1ccc(-c2cn[nH]c(=O)c2)cc1)CN1CCCCC1
Ki (Histamine H3 receptor [1]): 47 nM
Ki (Histamine H3 receptor [2]): 131 nM

Structure (SMILES): C[C@@H]1CCCN1CCCOc1ccc(-c2cn[nH]c(=O)c2)cc1
Ki (Histamine H3 receptor [1]): 3 nM
Ki (Histamine H3 receptor [2]): 9 nM
clearance [3]: 10 mL/min/kg
AUC(0-t) [4]: 1290 ng·h/mL
Cmax [5]: 401 ng/mL
bioavailability [6]: 22%
Kp at 6 h [7]: 1.8
Activity [8]: Active
Activity [9]: Active
IC50 [10]: 10000 nM
fraction unbound at 1 h, 5 µM [11]: 0.8
fraction unbound at 1 h, 5 µM [12]: 0.8
fraction unbound at 1 h, 5 µM [13]: 0.8
fraction unbound at 1 h, 5 µM [14]: 0.8
fraction unbound [15]: 0.45
solubility [16]: soluble
Activity (Salmonella typhimurium): Non-toxic
ED50 (Rattus norvegicus [17]): 0.03 mg/kg
Activity (Rattus norvegicus [18]): Dose-dependent effect
Time (Rattus norvegicus [19]): 191 min
Activity (Rattus norvegicus [20]): 95%
Activity (Rattus norvegicus [21]): Non-toxic
Activity (Rattus norvegicus [22]): Non-toxic
permeability (Caco-2): permeable

Structure (SMILES): C[C@@H](COc1ccc(-c2cn[nH]c(=O)c2)cc1)CN1CCC[C@H]1C
Ki (Histamine H3 receptor [2]): 43 nM

Structure (SMILES): C[C@H](COc1ccc(-c2cn[nH]c(=O)c2)cc1)CN1CCCCC1
Ki (Histamine H3 receptor [1]): 25 nM
Ki (Histamine H3 receptor [2]): 34 nM

Structure (SMILES): C[C@H](COc1ccc(-c2cn[nH]c(=O)c2)cc1)CN1CCC[C@H]1C
Ki (Histamine H3 receptor [2]): 4 nM
half-life [23]: 126 min
Vd [24]: 3.9 L/kg
clearance [3]: 21 mL/min/kg
AUC(0-t) [4]: 762 ng·h/mL
Cmax [5]: 187 ng/mL
bioavailability [6]: 24%
Kp at 6 h [7]: 6.2
Ki (Histamine H1 receptor): > 10000 nM
Ki (Histamine H2 receptor): > 10000 nM
Ki (Histamine H4 receptor): > 10000 nM
half-life [25]: > 40 min
half-life [26]: > 40 min
half-life [27]: > 40 min
half-life [28]: > 40 min
IC50 (Cytochrome P450 1A2): > 30000 nM
IC50 (Cytochrome P450 2C9): > 30000 nM
IC50 (Cytochrome P450 2C19): > 30000 nM
IC50 (Cytochrome P450 2D6): > 30000 nM
IC50 (Cytochrome P450 3A4): > 30000 nM

Structure (SMILES): COc1cn[nH]c(=O)c1-c1ccc(OCCCN2CCC[C@H]2C)cc1
Ki (Histamine H3 receptor [1]): 20 nM
Ki (Histamine H3 receptor [2]): 62 nM

More lines, now with the values ahead:

Ki (Histamine H3 receptor [1]): 4 nM
Ki (Histamine H3 receptor [2]): 14 nM
half-life [23]: 24 min
Vd [24]: 3.2 L/kg
clearance [3]: 93 mL/min/kg
AUC(0-t) [4]: 42 ng·h/mL
Cmax [5]: 53 ng/mL
bioavailability [6]: 6%
Ki (Histamine H1 receptor): > 10000 nM
Ki (Histamine H2 receptor): > 10000 nM
Ki (Histamine H4 receptor): > 10000 nM
half-life [25]: > 40 min
half-life [26]: > 40 min
half-life [27]: > 40 min
half-life [28]: > 40 min
IC50 (Cytochrome P450 1A2): > 30000 nM
IC50 (Cytochrome P450 2C9): > 30000 nM
IC50 (Cytochrome P450 2C19): > 30000 nM
IC50 (Cytochrome P450 2D6): > 30000 nM
IC50 (Cytochrome P450 3A4): > 30000 nM
Structure (SMILES): COCn1ncc(-c2ccc(OCCCN3CCC[C@H]3C)cc2)cc1=O

Ki (Histamine H3 receptor [1]): 5 nM
Ki (Histamine H3 receptor [2]): 13 nM
Structure (SMILES): COCn1ncc(-c2ccc(OCCCN3CCC[C@H]3C)cc2)c(OC)c1=O

Ki (Histamine H3 receptor [1]): 10 nM
Ki (Histamine H3 receptor [2]): 19 nM
Structure (SMILES): COCn1ncc(OC)c(-c2ccc(OCCCN3CCC[C@H]3C)cc2)c1=O
